Series [1] deals with T1, 2-Hydroxyacid oxidase 1 (Homo sapiens, UniProt Q9UJM8).
T1 sequence (Q9UJM8 whole entry): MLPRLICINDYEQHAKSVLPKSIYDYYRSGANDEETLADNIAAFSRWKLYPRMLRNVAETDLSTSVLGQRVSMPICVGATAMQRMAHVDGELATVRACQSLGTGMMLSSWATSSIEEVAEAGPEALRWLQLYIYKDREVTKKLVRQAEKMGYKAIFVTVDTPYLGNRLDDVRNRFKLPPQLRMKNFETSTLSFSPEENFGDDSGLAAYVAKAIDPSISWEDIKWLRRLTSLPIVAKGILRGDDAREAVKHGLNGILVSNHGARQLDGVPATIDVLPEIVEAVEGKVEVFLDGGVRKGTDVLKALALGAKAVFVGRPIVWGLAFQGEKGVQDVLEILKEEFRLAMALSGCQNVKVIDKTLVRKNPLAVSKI
Description: Inhibition of N-terminal His-tagged human recombinant glycolate oxidase expressed in Escherichia coli BL21 (DE3) cells using glycolate as substrate preincubated for 10 mins followed by substrate addition and measured after 10 mins by Amplex red and horseradish peroxidase based fluorescence assay.

Series [2] addresses T2, 2-Hydroxyacid oxidase 1 (Mus musculus, UniProt Q9WU19).
T2 sequence (Q9WU19 whole entry): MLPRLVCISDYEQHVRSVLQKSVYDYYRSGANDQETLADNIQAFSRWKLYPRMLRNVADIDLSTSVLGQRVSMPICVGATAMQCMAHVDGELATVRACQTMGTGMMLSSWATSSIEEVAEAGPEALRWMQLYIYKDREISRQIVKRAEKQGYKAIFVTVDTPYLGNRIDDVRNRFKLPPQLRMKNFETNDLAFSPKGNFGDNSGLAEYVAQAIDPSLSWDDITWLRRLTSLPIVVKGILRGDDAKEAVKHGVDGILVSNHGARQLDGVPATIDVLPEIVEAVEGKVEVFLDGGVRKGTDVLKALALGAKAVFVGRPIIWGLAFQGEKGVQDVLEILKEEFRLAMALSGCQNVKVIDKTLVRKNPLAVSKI
In words: Inhibition of N-terminal His-tagged mouse recombinant glycolate oxidase expressed in Escherichia coli BL21 (DE3) cells using glycolate as substrate preincubated for 10 mins followed by substrate addition and measured after 10 mins by Amplex red and horseradish peroxidase based fluorescence assay.

Series [3] addresses T3, L-lactate dehydrogenase A chain (Homo sapiens, UniProt P00338). In words: Inhibition of human recombinant LDHA using pyruvate as substrate preincubated for 10 mins followed by substrate addition and measured every 60 sec for 10 mins in the presence of NADH by fluorescence assay.
Series [4] deals with T4, L-lactate dehydrogenase B chain (Homo sapiens, UniProt P07195). In words: Inhibition of human recombinant LDHB using pyruvate as substrate preincubated for 10 mins followed by substrate addition and measured every 60 sec for 10 mins in the presence of NADH by fluorescence assay.
For series [5], the target named is T1, 2-Hydroxyacid oxidase 1. Description: Non-competitive mixed inhibition of N-terminal His-tagged human recombinant glycolate oxidase expressed in Escherichia coli BL21 (DE3) cells assessed as inhibition constant using varying concentration of glycolate as substrate measured every 60 sec for 15 mins by Amplex red and horseradish peroxidase based fluorescence assay.

For series [6], the target named is T5, 2-Hydroxyacid oxidase 1 (Homo sapiens) (UniProt Q9UJM8).
T5 sequence (whole entry): T1 sequence (Q9UJM8 whole entry)
Description: Reversible inhibition of N-terminal His-tagged human recombinant glycolate oxidase expressed in Escherichia coli BL21 (DE3) cells assessed as enzyme recovery using glycolate as substrate at 10 times of IC50 concentration preincubated for 30 mins followed by substrate addition and measured every 60 sec for 15 mins by jump-dilution based Amplex red and horseradish peroxidase fluorescence assay. The settings on record: time 45.0 min.

Series [7] addresses T5, 2-Hydroxyacid oxidase 1 (Homo sapiens). In words: Reversible inhibition of N-terminal His-tagged human recombinant glycolate oxidase expressed in Escherichia coli BL21 (DE3) cells assessed as enzyme recovery using glycolate as substrate at 100 times of IC50 concentration preincubated for 30 mins followed by substrate addition and measured every 60 sec for 15 mins by jump-dilution based Amplex red and horseradish peroxidase fluorescence assay. The settings on record: time 45.0 min.

Series [8] has as its target T3, L-lactate dehydrogenase A chain. In words: Non-competitive inhibition of human recombinant LDHA assessed as inhibition constant using varying concentration of pyruvate as substrate preincubated for 10 mins followed by substrate addition and measured every 60 sec for 10 mins in the presence of NADH by fluorescence assay.
Series [9] deals with T4, L-lactate dehydrogenase B chain. Description: Non-competitive inhibition of human recombinant LDHB assessed as inhibition constant using varying concentration of pyruvate as substrate preincubated for 10 mins followed by substrate addition and measured every 60 sec for 10 mins in the presence of NADH by fluorescence assay.
The species named for another series is Homo sapiens. Description: Ratio of Ki for Non-competitive inhibition of human recombinant LDHB to Ki for non-competitive inhibition of human recombinant LDHA.
Series [10] concerns the target T3, L-lactate dehydrogenase A chain. In words: Non-competitive inhibition of human recombinant LDHA assessed as decrease in Vmax with no effect on Km using pyruvate as substrate upto 20 uM.
For series [11], the system named is Hepatocyte. Description: Inhibition of GO/LDHA in hyperoxaluric-primary hepatocyte isolated from Grhpr-knockdown PH2 C57BL/6 mouse assessed as relative oxalate output at 10 uM measured at 48 hrs in the presence of glycolate relative to control. Format: cell-based. In a few lines: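 Grhpr-/- mouse primary hepatocytes cultured with 10 mM glycolate, inhibitor at 10 μM; extracellular oxalate determined colorimetrically at 24 and 48 h post-treatment, expressed relative to untreated medium (RO); negative RO means below detection limit; three/four replicates, mean ± SD.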

The test system of series [12] is Hepatocyte. Description: Inhibition of GO/LDHA in hyperoxaluric-primary hepatocyte isolated from Hoga1-knockdown PH3 C57BL/6 mouse assessed as relative oxalate output at 10 uM measured at 48 hrs in the presence of hydroxyproline relative to control. The series is classed as cell-based. In a few lines: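 Hoga1-/- mouse primary hepatocytes challenged with 10 mM hydroxyproline, inhibitor 10 μM; extracellular oxalate measured by colorimetric kit 24 and 48 h after dosing, given as ratio to oxalate without inhibitor; negative values are below detection limit; mean of three/four replicates ± SD.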

The test system of series [13] is Hepatocyte. In words: Cytotoxicity against hyperoxaluric-primary hepatocyte isolated from Hoga1-knockdown PH3 C57BL/6 mouse assessed as cell death at 10 uM by MTS assay. The series is classed as toxicity, cell-based. Particulars: hepatocytes, Hoga1-knockdown PH3, 10 µM. In a few lines: (§1)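 Primary hepatocytes from Agxt1-/- (PH1, 5 mM glycolate), Grhpr-/- (PH2, 10 mM glycolate) or Hoga1-/- (PH3, 10 mM hydroxyproline) mice, incubated with inhibitor at 10 μM; viability followed through the oxalate assay by MTS tetrazolium method.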
A general note: Tetrazolium dyes change colour on reduction, which living cells bring about.

The subject of series [14] is Hepatocyte. In words: Cytotoxicity against hyperoxaluric-primary hepatocyte isolated from Agxt1-knockdown PH1 C57BL/6 mouse assessed as cell death at 10 uM by MTS assay. Format: toxicity, cell-based. Particulars: hepatocytes, Agxt1-knockdown PH1, 10 µM. The method in brief:
as §1

A further series concerns HEK293. In words: Cytotoxicity against HEK293 cells assessed as reduction in cell viability upto 50 uM measured after 48 hrs by MTT assay. The settings on record: human, hek293, 48 h. The series is classed as toxicity, cell-based.

Activity calls are given as the source filed them. The rule behind the calls is not given here.

In general, IC50 refers to the concentration that inhibits the measured activity by half. A word on the Ki: it is a measure of affinity in units of concentration, obtained from inhibition or displacement.

T4 sequence (P07195 whole entry): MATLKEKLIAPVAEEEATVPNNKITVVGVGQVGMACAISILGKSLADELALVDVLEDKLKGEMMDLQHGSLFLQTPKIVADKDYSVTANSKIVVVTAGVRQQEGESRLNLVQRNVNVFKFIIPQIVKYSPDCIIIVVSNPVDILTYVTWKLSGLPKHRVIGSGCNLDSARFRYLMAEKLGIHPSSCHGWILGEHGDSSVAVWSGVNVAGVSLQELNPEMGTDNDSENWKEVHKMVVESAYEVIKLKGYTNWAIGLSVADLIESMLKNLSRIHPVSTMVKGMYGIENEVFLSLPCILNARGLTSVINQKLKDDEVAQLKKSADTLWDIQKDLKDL

Regarding `N.N.O=C(O)c1cc(-c2ccc(CN(Cc3ccccc3)Cc3ccc(-c4ccc(O)c(C(=O)O)c4)o3)o2)ccc1O`, the IC50 at 2-Hydroxyacid oxidase 1 [1] came to 1500 nM; at 2-Hydroxyacid oxidase 1 [2], 1800 nM; in series [3], 400 nM; in series [4] it was 200 nM. In addition, the inhibition constant (Ki) at 2-Hydroxyacid oxidase 1 [5] is 2300 nM; in series [8] it was 90 nM; in series [9], 700 nM. For the same compound, the inhibition entry in series [6], in series [7] and in series [10] was “Active” each time. Also, the Ratio in the series listed under Homo sapiens worked out at 8. Also, the fold change (FC) stood at 0.76 in the series with Hepatocyte [11] and 0.47 with Hepatocyte [12]. Moreover, the Activity entry with Hepatocyte [13], with Hepatocyte [14] and with HEK293 was “Non-Toxic” each time.

(Values after ChEMBL document CHEMBL5120856, “New salicylic acid derivatives, double inhibitors of glycolate oxidase and lactate dehydrogenase, as effective agents decreasing oxalate production” (Eur J Med Chem, 2022).)
